# Experimental data of several laboratories.
# Sample: plasma
Structure (SMILES),system,conditions,half-life
N#Cc1cccc(-c2ccc3ncc(-c4cc(F)cc(F)c4)c(N4CCC(N)CC4)c3c2)c1O,human,"intravenous, 50 µg",30 h
OC[C@H]1O[C@@H](c2cc(Cc3ccc(C4CC4)cc3)c(Cl)c3c2CCO3)[C@H](O)[C@@H](O)[C@@H]1O,human,"oral, 0.3 mg, single dose, fasted, healthy volunteers",12.5 h
O=C(COc1ccc(Cl)cc1)NC12CC(c3nnc([C@H]4C[C@@H](OC(F)(F)F)C4)o3)(C1)C2,human,"oral, 145 mg, multiple doses, once daily, healthy volunteers",37.5 h
Cc1cn([C@H]2C[C@H](N=[N+]=[N-])[C@@H](CO)O2)c(=O)[nH]c1=O,human,"oral, 600 mg, single dose, healthy volunteers",1.95 h
CC(C)c1nc(N(C)S(C)(=O)=O)nc(-c2ccc(F)cc2)c1/C=C/[C@@H](O)C[C@@H](O)CC(=O)O,human,"oral, 10 mg",21.6 h
C=CC(=O)NC1CCN(c2ncc3ncnc(Nc4ccc(Oc5ccc6c(c5)ncn6C)c(C)c4)c3n2)CC1,male human,"intravenous, 100 µg, healthy volunteers",42.7 h
CC(=O)N(C)[C@H]1CCN(C(=O)c2cnc3c(c2)C[C@](C)(c2ccc(F)cc2)N3)C1,male human,"oral, 30 mg, multiple doses, once daily, steady state",21.8 h
COc1ccc2c(c1)CN(C(=O)CCN1CCC(Cc3ccccc3)CC1)CC[S@@+]2[O-],male human,"intravenous, 0.15 mg/kg, single dose, healthy volunteers",6.39 h
CC1(C)CC[C@]2(NC(=O)C(C)(F)F)CC[C@]3(C)[C@H](C(=O)C=C4[C@@]5(C)C=C(C#N)C(=O)C(C)(C)[C@@H]5CC[C@]43C)[C@@H]2C1,human,"oral, 150 mg, single dose",88.3 h
C[C@@H](Oc1ccc(S(C)(=O)=O)cc1C(=O)N1C[C@@H]2C[C@]2(c2cc(C(F)(F)F)on2)C1)C(F)(F)F,human,"oral, 10 mg, single dose, fasted, healthy volunteers",38.1 h
